Bioassay records deposited in PubChem by several laboratories.
An excerpt weighted towards active compounds, which were near 2.2% of everything screened.
APP 5UTR inh – APP translation inhibition | SH-SY5Y APP 5'UTR-luciferase reporter, luminescence | inhibition, % at 2 µM | hit rate 0.82% among 190,000 | AID 1285;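 active = inhibition above a set limit, derived from the sample mean plus 3 SD, cut at about 45% in these data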
BaF3 parental – parental Ba/F3 viability inhibition as JAK2V617F counter-screen; CellTiter-Glo ATP luminescence; inhibition, % at 5.6 µM; hit rate 1.1% among 220,000; AID 1486;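 active = inhibition above a per-campaign cutoff, the mean inhibition of all tested compounds plus 3 SD, cut at about 27% in these data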;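 also: 0% = DMSO wells and 100% = JAK Inhibitor I control wells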
MT stabilize HCS – microtubule stabilization, imaging screen. HeLa tubulin immunostaining HCS, 24 h; share of cells brighter than vehicle mean+2SD. % tubulin-high responders, % at 10 µM. hit rate 0.83% among 200,000. AID 2205;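 active = plate Z-score above 3 for both tubulin-high and condensed-nucleus cell shares, with cell loss under 80%, at 10 µM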;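 also: anti alpha tubulin signal scored within the nucleus-defined area of each cell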
IEC-6 tox – counter-screen for KLF5 inhibitors: cytotoxicity in IEC-6 cells | IEC-6 cytotoxicity, luminescence viability | inhibition, % at 5 µM | hit rate 0.78% among 290,000 | AID 1825;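 also: 0% = plate median of test compound wells and 100% = cytotoxic reference compound wells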
Ba/F3 V617F tox – lowers viability of Ba/F3 cells expressing EpoR and JAK2V617F; inhibition, % at 5.6 µM; hit rate 1.1% among 220,000; AID 1446; ATP luminescence;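 active = inhibition above the campaign mean plus 3 SD over all tested compounds, cut at about 24% in these data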;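 also: cytokine-independent growth of Ba/F3 cells driven by EpoR plus mutant JAK2; 0% = DMSO-treated cells and 100% = JAK inhibitor I control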
bCat nuc transl – beta-catenin nuclear translocation modulation. nuclear translocation activity, % at 5 µM. hit rate 0.3% among 190,000. AID 1665. HeLa beta-catenin nuclear translocation, immunofluorescence imaging;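 active = nuclear translocation activity above 50% at 5 µM, with a well cell count of 50 or more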;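 also: per-cell ratio of nuclear to cytoplasmic median beta-catenin stain intensity; plate controls were DMSO negative control for no effect and GSK-3 inhibitor IX positive control for full effect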
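System: HeLa cells, endogenous beta-catenin; compound dosing: 5 µM primary single dose, 0.1% DMSO, 0.02–20 µM confirmation series; incubation: 24 h compound exposure at 37°C, 5% CO2; signal: beta-catenin immunofluorescence imaging with DAPI; evaluation: % activation, nuclear-to-cytoplasmic median beta-catenin signal ratio per cell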
BaF3 parental 2 – counter-screen for JAK2V617F inhibitors: parental Ba/F3 viability inhibitors; inhibition, % at 5.6 µM; shares compounds with Ba/F3 V617F tox; CellTiter-Glo luminescence; cells kept alive by added IL-3; hit rate 31% among 580;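 active = cell growth inhibition above the hit limit set in the earlier mutant JAK2 cell screen, cut at about 27% in these data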;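 also: plate controls were DMSO-treated cells for no effect and JAK Inhibitor I control wells for full effect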
JAK2V617F conf – Ba/F3 EpoR-JAK2V617F viability loss, confirmation. inhibition, % at 5.6 µM. CellTiter-Glo luminescence. hit rate 66% among 580. shares compounds with Ba/F3 V617F tox;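 active = mean inhibition above the hit cutoff derived in the earlier primary screen, cut at about 25% in these data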;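 also: 0% = DMSO-treated cells and 100% = JAK inhibitor I control wells; higher means lower luminescence from reduced cell ATP and viability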
IEC-6 tox confirm – confirmation of cytotoxic compounds in rat IEC-6 intestinal epithelial cells. IEC-6 rat intestinal epithelial viability, luminescence. inhibition, % at 5 µM. AID 1907. shares compounds with IEC-6 tox. hit rate 63% among 1,900;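 also: 0% = vehicle and 100% = reference cytotoxic drug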
Starred values were filed as active, the others as inactive. Rule as the data show it, unless noted: active = inhibition above about 22%; inactive = the rest.

How did Cc1cccc(-n2c(O)c(/C=C3/C(c4ccccc4)=Nc4ccccc43)c(=O)[nH]c2=O)c1 do in these assays?
BaF3 parental: 74.5*; IEC-6 tox: 69.8*; Ba/F3 V617F tox: 81.9*; bCat nuc transl: 52.5*; IEC-6 tox confirm: 58.1*

What do the screens show for `CCc1ccc(NP(=O)(Oc2ccccc2F)Oc2ccccc2F)cc1`?
APP 5UTR inh: -3.8; BaF3 parental: -0.8; MT stabilize HCS: 3.1; IEC-6 tox: -0.7; Ba/F3 V617F tox: 0.1; bCat nuc transl: 4.2

What do the screens show for `CC1(C)OC(c2ccccc2)=C/C(=C/C=C2C(=O)NC(=S)NC2=O)O1`?
APP 5UTR inh: -10.9; BaF3 parental: 42.4*; MT stabilize HCS: 6.2; IEC-6 tox: -7.2; Ba/F3 V617F tox: -2.2; bCat nuc transl: 43.2

What do the screens show for `CC/C=C/CC(=O)N[C@@H](c1ccccc1)[C@@H](O)C(=O)O[C@H]1C[C@@]2(O)[C@@H](OC(=O)c3ccccc3)C3[C@](C)(C(=O)[C@H](OC(C)=O)C(=C1C)C2(C)C)[C@@H](O)C[C@H]1OC[C@@]31OC(C)=O` (some centres not stated)?
IEC-6 tox: 91.7*; IEC-6 tox confirm: 85.8*

How did Cc1c(Br)c(=O)oc2cc(OCC(=O)N3C[C@H]4C[C@@H](C3)c3cccc(=O)n3C4)ccc12 do in these assays?
IEC-6 tox: 3.6

Results for COc1ccc(C(=O)C(Cc2ccccc2)N(C)C)cc1 (configuration not stated) ?
APP 5UTR inh: -7.1; BaF3 parental: 36.5*; MT stabilize HCS: 3.9; IEC-6 tox: 0.4; Ba/F3 V617F tox: 35.4*; bCat nuc transl: 1.1

What do the screens show for `CCC(C)C(=O)N[C@@H](c1ccccc1)[C@@H](O)C(=O)O[C@H]1C[C@@]2(O)[C@@H](OC(=O)c3ccccc3)C3[C@](C)(C(=O)[C@H](OC(C)=O)C(=C1C)C2(C)C)[C@@H](O)C[C@H]1OC[C@@]31OC(C)=O` (some centres not stated)?
IEC-6 tox: 91.7*; IEC-6 tox confirm: 81.5*

What do the screens show for `Cc1cccnc1-n1c(-c2ccccc2)nc2ccccc2c1=O`?
APP 5UTR inh: 2.5; BaF3 parental: 6.2; MT stabilize HCS: 1.5; IEC-6 tox: -3.0; Ba/F3 V617F tox: 0.8; bCat nuc transl: 0.7

What do the screens show for `CCOc1ccc(-n2c(-c3ccoc3)nc3ccccc3c2=O)cc1`?
APP 5UTR inh: -15.7; BaF3 parental: -0.4; MT stabilize HCS: 2.9; IEC-6 tox: -1.3; Ba/F3 V617F tox: 0.6

How did CN(C)C(=S)SSC(=S)N(C)C do in these assays?
APP 5UTR inh: 94.8*; BaF3 parental: -2.7; MT stabilize HCS: 3.3; IEC-6 tox: 101.7*; Ba/F3 V617F tox: 39.1*; bCat nuc transl: -3.7; BaF3 parental 2: 0.1; JAK2V617F conf: 99.2*

How did O=C1NC(=O)C(CCc2ccncc2)(CCc2ccccn2)C(=O)N1c1ccc(Br)cc1 (configuration not stated) do in these assays?
APP 5UTR inh: -9.3; BaF3 parental: 6.0; MT stabilize HCS: 16.8*; IEC-6 tox: -1.9; Ba/F3 V617F tox: -0.8; bCat nuc transl: 0.7

What do the screens show for `C/C=C(\C)C(=O)N[C@@H](c1ccccc1)[C@@H](O)C(=O)O[C@H]1C[C@@]2(O)[C@@H](OC(=O)c3ccccc3)C3[C@](C)(C(=O)[C@H](OC(C)=O)C(=C1C)C2(C)C)[C@H](O)C[C@H]1OC[C@@]31OC(C)=O` (some centres not stated)?
IEC-6 tox: 88.5*; IEC-6 tox confirm: 79.3*

How did COc1ccc(C(CNC(=O)c2ccc3c(c2)CCC3)N(C)C)cc1 (configuration not stated) do in these assays?
IEC-6 tox: 3.2

Results for C=CCn1c(O)c(C(C)=NCc2cc(OC)cc(OC)c2)c(=O)[nH]c1=O ?
APP 5UTR inh: 26.0; BaF3 parental: 28.4*; MT stabilize HCS: 1.2; IEC-6 tox: 27.8*; Ba/F3 V617F tox: 44.7*; bCat nuc transl: 3.6; IEC-6 tox confirm: 34.4*

How did NC(=O)Nc1ccc(C(=O)OCC(=O)Nc2ccc(Cl)cc2C(=O)c2ccccc2)cc1 do in these assays?
APP 5UTR inh: 1.5; BaF3 parental: 1.8; MT stabilize HCS: 1.7; IEC-6 tox: 2.2; Ba/F3 V617F tox: 0.6; bCat nuc transl: -3.1
